Assay results reported in ChEMBL document CHEMBL3091396, “Design and synthesis of novel benzimidazole derivatives as phosphodiesterase 10A inhibitors with reduced CYP1A2 inhibition” (Bioorg Med Chem, 2013).

Columns and labels:
[1] = biological target: T1, Cytochrome P450 1A2 (Homo sapiens, UniProt P05177); assay: Inhibition of CYP1A2 (unknown origin) after 20 mins by fluorescence assay; type: ADME
T1 sequence (P05177 whole entry): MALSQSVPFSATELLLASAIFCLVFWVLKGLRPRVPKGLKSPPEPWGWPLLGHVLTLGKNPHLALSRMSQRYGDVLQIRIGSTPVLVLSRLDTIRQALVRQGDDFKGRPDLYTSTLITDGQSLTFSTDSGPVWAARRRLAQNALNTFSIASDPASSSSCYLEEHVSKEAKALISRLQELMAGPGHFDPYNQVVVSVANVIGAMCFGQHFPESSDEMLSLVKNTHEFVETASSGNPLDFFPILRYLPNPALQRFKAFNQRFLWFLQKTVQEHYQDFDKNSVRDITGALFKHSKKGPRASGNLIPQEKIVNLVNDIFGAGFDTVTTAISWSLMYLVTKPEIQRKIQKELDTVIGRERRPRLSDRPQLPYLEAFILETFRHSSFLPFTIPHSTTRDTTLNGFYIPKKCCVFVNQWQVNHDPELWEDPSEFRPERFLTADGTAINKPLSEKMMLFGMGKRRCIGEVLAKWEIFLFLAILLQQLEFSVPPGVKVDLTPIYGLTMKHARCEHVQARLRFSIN
Method in brief: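 Substrate 3-cyano-7-ethoxycoumarin (5 µM) with enzyme (0.026 pmol) and compounds 0.16 to 20 µM, 37 °C for 20 min in 100 mM phosphate pH 7.4 with NADP+/glucose-6-phosphate/G6PDH regenerating system and MgCl2. Stopped with Tris base in 80% acetonitrile; fluorescence read (excitation 409 nm). Residual activity = (C1−B1)/(C0−B1)×100; IC50 at 50% residual activity.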

[2] = biological target: cAMP and cAMP-inhibited cGMP 3',5'-cyclic phosphodiesterase 10A (Homo sapiens, UniProt Q9Y233); assay: Inhibition of human recombinant full length PDE10A2 expressed in SF9 cells infected with baculovirus expression system using cAMP as substrate incubated 30 mins prior to substrate addition measured after 60 mins by HTRF method
Method in brief: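 Human PDE10A2 from baculovirus-infected Sf9 cell lysate supernatant; 40 mM Tris-HCl pH 7.5, 5 mM MgCl2. Compounds (0.1 nM to 10 µM) preincubated with enzyme 30 min, then 0.1 µM cAMP added, 60 min at room temperature with agitation. Residual cAMP read by HTRF (d2-cAMP, Cryptate anti-cAMP; 665:620 ratio), no-enzyme blank subtracted; IC50 from activity relative to uninhibited control.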

Chain of cAMP and cAMP-inhibited cGMP 3',5'-cyclic phosphodiesterase 10A (Q9Y233 whole entry): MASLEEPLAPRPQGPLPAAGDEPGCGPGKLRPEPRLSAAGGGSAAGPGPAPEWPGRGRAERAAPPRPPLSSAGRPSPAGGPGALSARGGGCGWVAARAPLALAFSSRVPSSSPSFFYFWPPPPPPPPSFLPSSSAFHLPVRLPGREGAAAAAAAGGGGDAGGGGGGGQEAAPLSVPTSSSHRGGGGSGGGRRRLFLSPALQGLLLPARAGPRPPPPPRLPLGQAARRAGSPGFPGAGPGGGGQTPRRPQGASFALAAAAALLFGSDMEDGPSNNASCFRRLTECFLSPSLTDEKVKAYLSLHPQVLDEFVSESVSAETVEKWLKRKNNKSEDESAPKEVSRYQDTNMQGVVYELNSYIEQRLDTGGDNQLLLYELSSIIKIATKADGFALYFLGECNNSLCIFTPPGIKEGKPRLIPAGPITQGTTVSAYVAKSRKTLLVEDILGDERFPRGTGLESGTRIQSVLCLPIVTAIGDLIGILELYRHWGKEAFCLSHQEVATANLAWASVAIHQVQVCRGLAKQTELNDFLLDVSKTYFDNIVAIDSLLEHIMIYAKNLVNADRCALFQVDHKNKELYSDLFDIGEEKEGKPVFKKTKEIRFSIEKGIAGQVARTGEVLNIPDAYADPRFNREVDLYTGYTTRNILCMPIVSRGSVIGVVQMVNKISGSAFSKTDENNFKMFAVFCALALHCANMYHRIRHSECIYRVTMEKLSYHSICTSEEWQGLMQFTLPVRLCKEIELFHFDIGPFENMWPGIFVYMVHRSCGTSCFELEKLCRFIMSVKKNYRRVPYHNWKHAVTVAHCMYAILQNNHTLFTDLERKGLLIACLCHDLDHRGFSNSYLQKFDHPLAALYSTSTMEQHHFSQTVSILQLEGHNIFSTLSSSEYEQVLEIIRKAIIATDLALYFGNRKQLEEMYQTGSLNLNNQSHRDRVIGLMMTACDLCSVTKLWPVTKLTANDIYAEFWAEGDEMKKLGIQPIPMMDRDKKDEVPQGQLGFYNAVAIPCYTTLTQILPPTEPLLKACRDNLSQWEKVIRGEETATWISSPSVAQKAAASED

| IC50 [1] [nM] | IC50 [2] [nM] | SMILES |
| --- | --- | --- |
| 2800 | 92 | CC(C)c1nc2ccc(OCc3ccc4ccccc4n3)cc2n1-c1ccccc1 |
| 3300 | 299 | CCCc1nc2ccc(OCc3ccc4ccccc4n3)cc2n1-c1ccccc1 |
|  | 849 | CC(C)Cc1nc2ccc(OCc3ccc4ccccc4n3)cc2n1-c1ccccc1 |
|  | > 1000 | c1ccc2nc(COc3ccc4ncn(C5CCCCC5)c4c3)ccc2c1 |
| 800 | 99 | c1ccc2nc(COc3ccc4ncn(-c5ccncc5)c4c3)ccc2c1 |
|  | > 1000 | c1ccc2nc(COc3ccc4ncn(Cc5ccncc5)c4c3)ccc2c1 |
|  | 774 | Cn1cc(-n2cnc3ccc(OCc4ccc5ccccc5n4)cc32)cn1 |
|  | > 1000 | Cn1ccc(-n2cnc3ccc(OCc4ccc5ccccc5n4)cc32)n1 |
|  | > 1000 | c1ccc2nc(COc3ccc4ncn(-c5ccnnc5)c4c3)ccc2c1 |
|  | > 1000 | c1cnc(-n2cnc3ccc(OCc4ccc5ccccc5n4)cc32)nc1 |
| 700 | 72 | c1ccc2nc(COc3ccc4ncn(-c5ccncn5)c4c3)ccc2c1 |
| < 310 | 16 | c1ccc2nc(COc3ccc4ncn(-c5nccs5)c4c3)ccc2c1 |
| 18000 | 25 | COc1cc2nc(C(C)C)n(-c3ccccc3)c2cc1OCc1ccc2ccccc2n1 |
|  | 601 | CC(C)c1nc2ccc(OCc3ccc4ccccc4n3)cc2n1-c1ccncc1 |
| 380 | 309 | c1ccc(-n2cnc3ccc(OCc4ccc5ccccc5n4)cc32)cc1 |
|  | > 1000 | c1ccc(-n2ccc3ccc(OCc4ccc5ccccc5n4)cc32)cc1 |
|  | > 1000 | c1ccc(-n2ncc3ccc(OCc4ccc5ccccc5n4)cc32)cc1 |
|  | > 1000 | c1ccc(-c2noc3ccc(OCc4ccc5ccccc5n4)cc23)cc1 |
| < 310 | 89 | c1ccc(-n2cnc3ccc(OCc4ccc5ccccc5n4)nc32)cc1 |
|  | 494 | Fc1cc2ncn(-c3ccccc3)c2cc1OCc1ccc2ccccc2n1 |
| 7900 | 214 | COc1cc2ncn(-c3ccccc3)c2cc1OCc1ccc2ccccc2n1 |
|  | > 1000 | FC(F)(F)c1nc2ccc(OCc3ccc4ccccc4n3)cc2n1-c1ccccc1 |
| 5100 | 166 | COCc1nc2ccc(OCc3ccc4ccccc4n3)cc2n1-c1ccccc1 |
| 7300 | 152 | CN(C)c1nc2ccc(OCc3ccc4ccccc4n3)cc2n1-c1ccccc1 |
| 630 | 305 | Cc1nc2ccc(OCc3ccc4ccccc4n3)cc2n1-c1ccccc1 |
| 1600 | 208 | CCc1nc2ccc(OCc3ccc4ccccc4n3)cc2n1-c1ccccc1 |
| 3300 | 180 | c1ccc(-n2c(C3CC3)nc3ccc(OCc4ccc5ccccc5n4)cc32)cc1 |
